Columns and labels:
[1] = molecular target: T1, ATP-dependent translocase ABCB1 (Homo sapiens, UniProt P08183); experiment: Inhibition of P-gp mediated efflux in adriamycin-resistant human HepG2 cells assessed as intracellular rhodamine-123 accumulation at 0.125 to 10 uM incubated in dark condition for 90 mins by flow cytometry; type: cell-based
How it was run: (§1)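 HepG2/ADR cells seeded at 5 × 10^5/well and given compound plus 10 μM Rho123 in the dark at 37 °C for 90 min. Cells washed twice in ice-cold PBS, resuspended in PBS, read by flow cytometry in FL1 (Em 525 nm). Fold of control = (treated fluorescence − background)/(Rho123-only fluorescence − background).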

[2] = molecular target: T1, ATP-dependent translocase ABCB1; experiment: Inhibition of P-gp mediated efflux in adriamycin-resistant human HepG2 cells assessed as intracellular rhodamine-123 accumulation at 10 uM incubated in dark condition for 90 mins by flow cytometry relative to control; type: cell-based; how it was run: as §1
NCI/ADR-RES = experiment: Intrinsic cytotoxicity against human MCF7/ADR cells assessed as inhibition of cell proliferation after 48 hrs by MTT assay; type: cell-based
How it was run: (§2)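 Seeded at 5 × 10^3 cells/well with graded compound levels, DMSO as negative control, 48 h. MTT added for 4 h, formazan dissolved in DMSO, OD read at 570 nm (reference 630 nm). IC50 by nonlinear regression; triplicate samples.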

HepG2 = experiment: Cytotoxicity against adriamycin-resistant human HepG2 cells assessed as inhibition of cell proliferation after 48 hrs by MTT assay; type: functional, cell-based; settings: HepG2, 48 h; how it was run: as §2

T1 sequence (P08183 whole entry): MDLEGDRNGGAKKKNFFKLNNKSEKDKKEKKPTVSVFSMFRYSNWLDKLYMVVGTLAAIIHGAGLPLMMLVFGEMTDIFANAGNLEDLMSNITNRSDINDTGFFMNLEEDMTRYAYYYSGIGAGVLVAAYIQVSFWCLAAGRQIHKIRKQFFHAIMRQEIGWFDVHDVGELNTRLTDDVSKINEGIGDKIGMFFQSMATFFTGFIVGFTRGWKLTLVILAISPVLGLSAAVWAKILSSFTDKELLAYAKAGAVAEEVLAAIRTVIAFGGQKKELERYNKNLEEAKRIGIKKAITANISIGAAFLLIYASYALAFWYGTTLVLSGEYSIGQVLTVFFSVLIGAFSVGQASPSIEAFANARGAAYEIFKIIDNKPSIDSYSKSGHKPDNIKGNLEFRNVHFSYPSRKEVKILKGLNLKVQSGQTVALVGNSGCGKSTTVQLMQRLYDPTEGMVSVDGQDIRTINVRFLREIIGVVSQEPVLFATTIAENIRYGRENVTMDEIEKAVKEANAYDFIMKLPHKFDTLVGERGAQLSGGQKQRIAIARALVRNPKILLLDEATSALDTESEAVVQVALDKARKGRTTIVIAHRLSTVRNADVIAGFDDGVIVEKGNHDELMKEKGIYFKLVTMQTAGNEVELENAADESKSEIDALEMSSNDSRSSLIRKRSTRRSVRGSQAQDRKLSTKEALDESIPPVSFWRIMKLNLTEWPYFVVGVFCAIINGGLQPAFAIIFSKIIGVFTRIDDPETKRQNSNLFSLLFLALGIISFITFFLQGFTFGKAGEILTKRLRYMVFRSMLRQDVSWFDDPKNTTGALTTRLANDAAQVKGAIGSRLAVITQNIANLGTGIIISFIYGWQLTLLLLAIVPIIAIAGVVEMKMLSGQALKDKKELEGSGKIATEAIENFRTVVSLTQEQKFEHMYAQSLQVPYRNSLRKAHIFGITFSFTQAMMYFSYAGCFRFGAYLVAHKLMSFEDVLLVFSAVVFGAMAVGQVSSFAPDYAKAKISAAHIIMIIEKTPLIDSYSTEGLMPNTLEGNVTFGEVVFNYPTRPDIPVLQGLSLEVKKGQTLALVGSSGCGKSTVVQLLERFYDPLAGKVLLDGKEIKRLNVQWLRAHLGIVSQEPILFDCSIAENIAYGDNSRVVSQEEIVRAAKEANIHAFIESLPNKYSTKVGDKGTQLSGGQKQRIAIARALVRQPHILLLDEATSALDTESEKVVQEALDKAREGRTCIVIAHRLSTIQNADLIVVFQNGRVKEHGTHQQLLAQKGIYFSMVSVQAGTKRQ

Compound: CC(=O)O[C@@H]1[C@@H](OC(C)=O)C(=O)/C(C)=C/C2=C[C@@H](C)[C@H](OC(C)=O)[C@]2(OC(C)=O)[C@H](OC(C)=O)/C(C)=C/CC1(C)C
- INH [1]: Not Active

Compound: CC(=O)O[C@@H]1C[C@@H](OC(=O)c2ccccc2)/C(C)=C/[C@H]2[C@@H](OC(=O)c3ccccc3)[C@@H](C)[C@H](O)[C@]2(OC(C)=O)[C@H](OC(C)=O)[C@](C)(O)/C=C/C1(C)C
- INH [2]: Active

Compound: C/C1=C\[C@H]2[C@@H](OC(=O)c3ccccc3)[C@@H](C)[C@H](O)[C@]2(O)[C@H](O)[C@](C)(O)/C=C/C(C)(C)[C@H](O)C[C@H]1O
- INH [1]: Not Active

Compound: CC(=O)O[C@@H]1[C@@H](OC(C)=O)C(=O)/C(C)=C/[C@H]2[C@@H](OC(=O)c3ccccc3)[C@@H](C)[C@H](OC(C)=O)[C@]2(OC(C)=O)[C@H](OC(C)=O)[C@]2(C)O[C@H]2CC1(C)C
- INH [2]: Active

Compound: CC(=O)O[C@@H]1[C@@H](OC(C)=O)C(C)(C)C/C=C(\C)[C@@H](OC(C)=O)[C@]2(OC(C)=O)[C@@H](/C=C(\C)[C@@H]1OC(C)=O)[C@@H](OC(=O)c1ccccc1)[C@@H](C)[C@@H]2OC(C)=O
- INH [2]: Active

Compound: CC(=O)O[C@@H]1C[C@@H](O)/C(C)=C/[C@H]2[C@@H](OC(=O)c3ccccc3)[C@@H](C)[C@H](O)[C@]2(OC(C)=O)[C@H](O)[C@](C)(O)/C=C/C1(C)C
- INH [1]: Not Active

Compound: CC(=O)O[C@@H]1[C@@H](O)C(=O)/C(C)=C/C2=C[C@@H](C)[C@H](OC(C)=O)[C@]2(OC(C)=O)[C@H](OC(C)=O)/C(C)=C/CC1(C)C
- INH [1]: Not Active

Compound: CC(=O)O[C@@H]1C[C@@H](OC(C)=O)C(C)(C)/C=C/[C@@](C)(O)[C@@H](O)[C@@]2(OC(C)=O)[C@@H](O)[C@H](C)[C@H](OC(=O)c3ccccc3)[C@@H]2/C=C/1C
- INH [2]: Active

Compound: CC(=O)O[C@@H]1C[C@@H](OC(=O)c2ccccc2)/C(C)=C/[C@H]2[C@@H](OC(=O)c3ccccc3)[C@@H](C)[C@H](OC(=O)c3ccco3)[C@]2(OC(C)=O)[C@H](O)[C@](C)(O)/C=C/C1(C)C
- INH [2]: Active
- IC50 (NCI/ADR-RES): > 150 µM
- IC50 (HepG2): > 150 µM

Compound: CC(=O)O[C@@H]1C[C@@H](OC(=O)c2ccccc2)/C(C)=C/[C@H]2[C@@H](OC(=O)c3ccccc3)[C@@H](C)[C@H](O)[C@]2(O)[C@H](O)[C@](C)(O)/C=C/C1(C)C
- INH [2]: Active

Compound: CC(=O)O/C1=C(\C)[C@@H](O)[C@H]2[C@@H](OC(=O)c3ccccc3)[C@@H](C)[C@H](OC(C)=O)[C@]2(OC(C)=O)[C@H](OC(C)=O)/C(C)=C/CC(C)(C)[C@H](OC(C)=O)[C@H]1OC(C)=O
- INH [2]: Active

Compound: CC(=O)O[C@@H]1C[C@@H](OC(=O)c2ccccc2)/C(C)=C/[C@H]2[C@@H](OC(=O)c3ccccc3)[C@@H](C)[C@H](OC(=O)c3cccs3)[C@]2(OC(C)=O)[C@H](O)[C@](C)(O)/C=C/C1(C)C
- INH [2]: Active
- IC50 (NCI/ADR-RES): > 150 µM
- IC50 (HepG2): > 150 µM

Compound: CC(=O)O[C@@H]1C[C@@H](O)/C(C)=C/[C@H]2[C@@H](OC(=O)c3ccccc3)[C@@H](C)[C@H](O)[C@]2(OC(C)=O)[C@H](OC(=O)c2ccccc2)[C@](C)(O)/C=C/C1(C)C
- INH [2]: Active

Compound: CC(=O)O[C@@H]1[C@@H](OC(C)=O)C(=O)/C(C)=C/[C@H]2[C@@H](OC(=O)c3ccccc3)[C@@H](C)[C@H](OC(C)=O)[C@]2(OC(C)=O)[C@H](OC(C)=O)/C(C)=C/CC1(C)C
- INH [2]: Active

Compound: CC(=O)O[C@@H]1C[C@@H](OC(=O)c2ccccc2)/C(C)=C/[C@H]2[C@@H](OC(=O)c3ccccc3)[C@@H](C)[C@H](OC(C)=O)[C@]2(OC(C)=O)[C@H](O)[C@](C)(O)/C=C/C1(C)C
- INH [2]: Active
- IC50 (NCI/ADR-RES): > 150 µM
- IC50 (HepG2): 93.3 µM

Compound: CC(=O)O[C@@H]1C[C@@H](OC(=O)c2ccccc2)/C(C)=C/[C@H]2[C@@H](OC(=O)c3ccccc3)[C@@H](C)[C@H](OC(=O)c3ccc(Br)cc3)[C@]2(OC(C)=O)[C@H](O)[C@](C)(O)/C=C/C1(C)C
- INH [2]: Active
- IC50 (NCI/ADR-RES): > 150 µM
- IC50 (HepG2): 81.3 µM

— ChEMBL document CHEMBL4431315, “Jatrophane Diterpenoids as Modulators of P-Glycoprotein-Dependent Multidrug Resistance (MDR): Advances of Structure-Activity Relationships and Discovery of Promising MDR Reversal Agents” (J Med Chem, 2016)
